Screens from PubChem.
This is a sample that favours compounds with a hit; in the whole collection about 2% have one here.
DNMT1 inh: inhibitors of human DNMT1 | actives 0.83% (n = 360,000) | DNMT1 molecular beacon, Hinp1I cleavage, fluorescence | P26358 | inhibition (reported as % activation of signal), % at 10 µM; in the data active means inhibition above about 50%
LMPTP inh: blocks human LMPTP phosphatase | P24666 | recombinant LMPTP-A, OMFP fluorogenic substrate, fluorescence intensity | inhibition, % at 20 µM | actives 0.22% (n = 360,000);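 active means compounds that cut the enzyme signal by at least half of the control window in the single-dose screen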
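Test system: LMPTP-A phosphatase enzyme; input: 0.625 nM LMPTP-A final; reagent: OMFP substrate, 400 µM final; compound dosing: 20 µM single dose, 3% DMSO; incubation: 50 min dark incubation at room temperature; measured by: endpoint fluorescence intensity from OMFP dephosphorylation; measure: % inhibition relative to no-enzyme and uninhibited control wells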
STEP inh: inhibitors of human striatal-enriched phosphatase STEP; P54829; recombinant STEP, OMFP fluorogenic substrate, fluorescence; inhibition, % at 20 µM; actives 0.25% (n = 360,000); AID 588621;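 active means inhibition at 20 µM, scaled per plate between control wells, above about 37%, limit read from the data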
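Assay system: isolated STEP enzyme. Buffer or medium: pH 6.0 Bis-Tris with DTT and Tween 20. Also added: fluorogenic phosphatase substrate OMFP at 25 µM final. Dosing: 20 µM, 1% DMSO. Timing: 20 min reaction, room temperature, in the dark. Measured by: fluorescence intensity, excitation 480 nm, emission 540 nm. Evaluation: normalized % inhibition.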
Rpn11 block: blocks the human proteasome subunit Rpn11 | inhibition, % at 20 µM | human 26S proteasome, Ub4-pepOG fluorescence polarization; 20S core pre-blocked with epoxomicin | O00487 | actives 0.59% (n = 360,000) | AID 588493;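 active means inhibition at 20 µM, scaled to each plate's controls, above about 33%, limit read from the data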
Scp1 inh: Scp-1 (human) phosphatase inhibition | Q9GZU7 | Recombinant Scp1, phosphopeptide, malachite green phosphate absorbance | inhibition, % at 20 µM | actives 0.88% (n = 340,000);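 active means inhibition above about 50% at 20 µM, limit read from the data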
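Test system: SCP-1 catalytic domain; Buffer or medium: Acidic Tris acetate buffer with magnesium and detergent; Also added: Phosphorylated 17-residue peptide substrate; Compound: single 20 µM dose, 1% DMSO; Schedule: enzyme reaction 45 min at room temperature, colour 5 min, stabilisation 30 min; Signal: Phosphate-binding colour reagent, absorbance read at 630 nm.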
Rpn11 inh conf: confirmation of human proteasome Rpn11 inhibitors. inhibition, % at 20 µM. purified human 26S proteasome, Ub4-pepOG fluorescence polarization; proteasome pretreated with epoxomicin. AID 602318. actives 29% (n = 1,900). shares compounds with Rpn11 block
MMP-2 counter: counter-screen for RPN11 inhibitors: inhibition of human MMP-2; shares compounds with Rpn11 block; actives 4% (n = 1,900); recombinant MMP-2, FRET peptide cleavage fluorescence; inhibition, % at 20 µM;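 further: human MMP-2 activated beforehand with APMA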
Thrombin FP: blocks bovine thrombin, flagging nonselective RPN11 hits | shares compounds with Rpn11 block | bovine thrombin cleavage of Ub4-pepOG, fluorescence polarization | inhibition, % at 20 µM | actives 13% (n = 1,900) | AID 602333;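 active means mean inhibition at least 40% at 20 µM, or signal 3 deviations below plate average, so some actives read negative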
Target sequence (P00735 whole entry, looked up): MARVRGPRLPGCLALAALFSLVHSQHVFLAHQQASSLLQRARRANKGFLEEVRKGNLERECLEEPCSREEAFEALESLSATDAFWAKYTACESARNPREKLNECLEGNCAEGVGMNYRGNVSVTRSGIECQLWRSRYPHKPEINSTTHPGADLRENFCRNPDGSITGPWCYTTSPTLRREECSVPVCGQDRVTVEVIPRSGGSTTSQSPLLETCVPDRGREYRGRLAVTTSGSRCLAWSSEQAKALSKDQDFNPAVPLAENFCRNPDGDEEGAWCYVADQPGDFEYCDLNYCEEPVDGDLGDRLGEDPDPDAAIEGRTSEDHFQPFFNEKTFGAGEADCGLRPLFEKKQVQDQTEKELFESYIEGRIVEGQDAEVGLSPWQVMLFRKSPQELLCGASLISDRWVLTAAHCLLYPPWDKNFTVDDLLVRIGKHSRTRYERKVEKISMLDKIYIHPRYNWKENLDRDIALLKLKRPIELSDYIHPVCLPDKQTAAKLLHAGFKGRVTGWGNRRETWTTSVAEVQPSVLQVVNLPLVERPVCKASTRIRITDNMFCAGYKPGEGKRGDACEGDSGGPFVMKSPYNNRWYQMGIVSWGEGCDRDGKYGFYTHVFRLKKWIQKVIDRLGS
Numbers stand for hits; n = inactive; x = no result given; + = active, no number. Unless noted, no stated cut-off is given here; in the data, active means inhibition above about 40%; inactive means the rest.

SMILES	DNMT1 inh	LMPTP inh	STEP inh	Rpn11 block	Scp1 inh	Rpn11 inh conf	MMP-2 counter	Thrombin FP
Cc1ccccc1NC(=O)CCS(=O)(=O)c1ccc(Br)cc1	n	n	n	n	n	x	x	x
CN1CCc2nc(NC(=O)c3cccc(OC(F)F)c3)sc2C1	n	n	n	50.7	n	n	n	n
Clc1ccc(OCCSCc2nc3ccccc3[nH]2)cc1	n	n	n	44	n	n	n	n
CCOC(=O)CC(=O)CSc1nc(-c2cccnc2)ccc1C#N	n	n	n	41.2	n	n	n	n
Clc1ccc(CN2CCC(c3nc4ccc(Cl)cc4[nH]3)CC2)cc1	n	n	n	54.6	n	n	n	n
C=CCCCCCCCCC(=O)N1CCN(c2cc3c(cc2F)c(=O)c(C(=O)O)cn3CC)CC1	n	n	n	n	n	x	x	x
Cc1cccc(OCCCC(=O)N2CCCCCC2)c1C	n	n	n	47.4	n	n	n	n
CCOC(=O)c1sc(Nc2ccc(C)cc2C)nc1C	n	n	n	36.3	n	n	n	n
O=C1CS(=O)(=O)N(Cc2ccc(F)cc2)c2ccccc21	n	n	n	65.5	n	n	n	n
CCCCCN1C=CC=C/C1=C\C=C(C#N)C#N	n	n	n	n	n	x	x	x
CO/C([O-])=N/c1c[n+](-c2ccc(Cl)cc2)no1	n	n	n	84	n	n	n	n
O=C(NC(=S)NC1CCSC1=O)c1ccccc1Cl (stereo unspecified)	n	n	n	n	n	x	x	x
COc1cc(C(=O)N/N=C/c2cc([N+](=O)[O-])cs2)cc(OC)c1OC	n	n	n	n	n	x	x	x
Cc1cccc(C)c1-n1nnnc1C(c1ccnc2ccccc12)N(C)Cc1ccccc1 (stereo unspecified)	x	n	x	x	x	x	x	x
CCCC(C)C(=O)Nc1ccc(Cl)cn1 (stereo unspecified)	n	n	n	33	n	n	n	n
COCCCN1C(=O)C(CC(=O)NCCc2ccccn2)CC(C(=O)N2CCCCCC2)=C1C (stereo unspecified)	x	n	x	x	x	x	x	x
CCCCCCN1C[C@H](n2cc(C3CC3)nn2)[C@@H](O)C[C@@H]1c1ccc(OC)cc1	n	n	n	n	x	x	x	x
O=C(Nc1ccc(NC(=O)c2cccc([N+](=O)[O-])c2)cc1)c1cccc([N+](=O)[O-])c1	n	n	n	n	n	x	x	x
COc1ccc(C2CC(c3ccccc3)=NN2C(=O)COC(=O)c2ccc(Cl)nc2)cc1 (stereo unspecified)	n	n	n	41.8	n	n	n	n
O=C(COC(=O)CCN=C1NS(=O)(=O)c2ccccc21)NNC(=O)c1ccc(Cl)cc1	n	n	n	n	n	x	x	x
CCCCN(C(=O)c1cc2c(s1)CCC2)c1c(N)n(CC(C)C)c(=O)[nH]c1=O	n	n	n	n	n	x	x	x
CCCCCCSc1cc(-c2nc3cc(C)ccn3c2NC2CCCCC2)ccc1OC	n	n	n	52	n	n	n	n
Cc1ccc(CNC(=O)C2CC(c3ccccc3C(F)(F)F)=NO2)cc1 (stereo unspecified)	n	n	n	n	n	x	x	x
COc1ccc(S(=O)(=O)N2CCC(C(=O)NCC3CC3)CC2)cc1	n	n	n	n	n	x	x	x
C/C=C/C(=O)Nc1cccc(C2=NOC3(C2)C[C@H](C(N)=O)N(C(=O)/C=C/C)C3)c1 (stereo partly specified)	n	n	n	n	n	x	x	x
Cc1cc(C(=O)O)ccc1-n1c(C)cc(C=C2C(=O)c3ccccc3C2=O)c1C	n	n	n	44	n	n	n	n
C=CCNC(=S)N1CCN(c2ncc(C(F)(F)F)cc2Cl)CC1	n	n	n	n	n	x	x	x
NC1=NC(=O)/C(=C/c2ccc(-c3ccc(S(N)(=O)=O)cc3)o2)S1	n	n	n	78	n	89	46	42
